Each block holds one compound with its values, some of them ahead of it.
Assays:
[1] = test system: LPS-treated BV2 microglial cells; conditions: 15 μmol; cited from earlier work
[2] = named as a side effect restricting use; cited from earlier work
[3] = named as a side effect restricting use; cited from earlier work; remark: listed apart in the source
sEH [4] = target: T1, sEH (Homo sapiens, UniProt P34913); experiment: biochemical
T1 sequence (P34913 1-555): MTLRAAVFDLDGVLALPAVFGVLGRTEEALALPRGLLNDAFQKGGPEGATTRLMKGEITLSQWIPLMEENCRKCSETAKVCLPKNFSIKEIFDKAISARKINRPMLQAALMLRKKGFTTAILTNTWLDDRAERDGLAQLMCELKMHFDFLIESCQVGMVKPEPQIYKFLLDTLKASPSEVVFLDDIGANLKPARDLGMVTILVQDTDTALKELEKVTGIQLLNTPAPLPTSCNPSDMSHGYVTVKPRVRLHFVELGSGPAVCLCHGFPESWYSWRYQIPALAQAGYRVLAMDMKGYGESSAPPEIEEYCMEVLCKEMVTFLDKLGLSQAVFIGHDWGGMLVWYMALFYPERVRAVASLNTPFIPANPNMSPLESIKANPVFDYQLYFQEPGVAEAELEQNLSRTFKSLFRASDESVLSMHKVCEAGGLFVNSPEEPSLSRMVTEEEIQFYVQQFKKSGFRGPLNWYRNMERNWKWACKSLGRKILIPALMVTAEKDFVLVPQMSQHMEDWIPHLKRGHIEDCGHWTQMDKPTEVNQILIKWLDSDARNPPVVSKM

sEH [5] = target: T1, sEH; experiment: Enzyme kinetics analysis; type: biochemical
Method in brief: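 Recombinant human sEH (250 ng/mL) in 25 mM Tris–HCl, pH 7.0, with 0.1 mg/mL BSA, mixed with inhibitor in methanol, then PHOME substrate added at several concentrations. Product fluorescence was read at ex 330/em 465 nm. Initial velocities at each fixed inhibitor concentration were plotted double-reciprocally (Lineweaver–Burk) to assign inhibition mode and derive Ki. Triplicates in three independent experiments, mean ± SEM.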

sEH [6] = conditions: derived from the leaves of Capsicum chinense; cited from earlier work

Compound: O=C(C=Cc1cc(O)c2c(c1)C(C(=O)NCCc1ccc(O)cc1)C(c1ccc(O)c(O)c1)O2)NCCc1ccc(O)cc1 (stereo not shown) [3,3′-demethyl-grossamide]
anti-neuroinflammatory activities via TNF-α suppression [1]: exerted anti-neuroinflammatory activities

Compound: O=C(O)CCCCCCCCCCCNC(=O)NC12CC3CC(CC(C3)C1)C2 [AUDA, 12-(3-adamantane-1-yl-ureido)-dodecanoic acid]
metabolic stability [2]: metabolic instability
water solubility [3]: limited water solubility

IC50 (sEH [4]): 3300 ± 300 nM
Ki (sEH [5]): 1500 nM
Inhibition type (sEH [5]; Lineweaver-Burk plots): Competitive
Compound: COc1cc([C@@H]2Oc3c(OC)cc(/C=C/C(=O)NCCc4ccc(O)cc4)cc3[C@H]2C(=O)NCCc2ccc(O)cc2)ccc1O [Compound 5, grossamide]

Compound: O=C(/C=C/c1ccc(O)cc1)NCCc1ccc(O)cc1 [N-trans-Coumaroyltyramine]
mode of inhibition against sEH (sEH [6]): competitive inhibition

Compound: COc1cc(/C=C/C(=O)NCCc2ccc(O)cc2)ccc1O [N-trans-feruloyltyramine]
mode of inhibition against sEH (sEH [6]): competitive inhibition

Compound: COc1cc(/C=C(C(=O)NCCc2ccc(O)cc2)\C(=C/c2ccc(O)c(OC)c2)C(=O)NCCc2ccc(O)cc2)ccc1O [cannabisin G]
anti-neuroinflammatory activities via TNF-α suppression [1]: exerted anti-neuroinflammatory activities

Compound: coumaroyl-amino butanol glucopyranoside
anti-neuroinflammatory activities via TNF-α suppression [1]: exerted anti-neuroinflammatory activities
